From ChEMBL document CHEMBL1255284, “Aspergillus section Fumigati: antifungal susceptibility patterns and sequence-based identification” (2008)
≈ marks a conversion by molar mass, not a printed value. Numbered stars: 1 amine (or outer) side, 2 acyl side, 3 side chain; on linkers, the order of the positions; unused ones are H or OH. Bridge positions count the residues as written; N and C are the ends. Square brackets hold non-standard residues; d marks the D form. Peptide text beside a SMILES is read from it. * marks the point of attachment. hTyr(3S-OH,4S-OH,3'-OSO3H) = N[C@H](C(=O)O)[C@H](O)[C@@H](O)c1ccc(O)c(OS(=O)(=O)O)c1; Orn(4R-OH,5R-OH) = O=C([C@H](C[C@@H](O)[C@@H](O)N[*:3])N[*:1])[*:2]; Pro(3S-OH,4S-Me) = C[C@H]1CN[C@H](C(=O)O)[C@H]1O; X1 = CCCCCOc1ccc(-c2cc(-c3ccc(C(=O)*)cc3)no2)cc1; Gln(3R-OH) = NC(=O)C[C@@H](O)[C@H](N)C(=O)O; Hyp = O=C(O)[C@@H]1C[C@@H](O)CN1

Assays:
Aspergillus viridinutans [1] = test: Antimicrobial activity against Aspergillus viridinutans isolate CNM-CM-3147 obtained from oropharyngeal exudate of patient after 48 hrs by broth microdilution method; type: functional; conditions: isolate CNM-CM-3147, 48 h
Summary of the method: (§1)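 CLSI M38-A broth microdilution with modifications: RPMI 1640 with L-glutamine, 2% glucose, buffered to pH 7 with 0.165 M MOPS. Inoculum of 1 × 10^5 to 5 × 10^5 CFU/ml from 3- to 5-day-old cultures. Incubated 35°C, 48 h, humid. Visual reading with a mirror. MIC is complete growth inhibition; echinocandin MEC is hyphal morphological alteration. Azoles 8 to 0.015 μg/ml; others 16 to 0.03 μg/ml.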

[2] = system: Aspergillus fumigatiaffinis; test: Antimicrobial activity against Aspergillus fumigatiaffinis isolate CNM-CM-2280 obtained from sputum of patient after 48 hrs by broth microdilution method; conditions: isolate CNM-CM-2280, 48 h
Aspergillus lentulus [3] = test: Antimicrobial activity against Aspergillus lentulus isolate CNM-CM-3134 obtained from sputum of patient after 48 hrs by broth microdilution method; type: functional; conditions: isolate CNM-CM-3134, 48 h; summary of the method: as §1
Aspergillus lentulus [4] = test: Antimicrobial activity against Aspergillus lentulus isolate CNM-CM-1290 obtained from sputum of patient after 48 hrs by broth microdilution method; type: functional; conditions: isolate CNM-CM-1290, 48 h; summary of the method: as §1
Aspergillus lentulus [5] = test: Antimicrobial activity against Aspergillus lentulus isolate CNM-CM-4415 obtained from sputum of patient after 48 hrs by broth microdilution method; type: functional; conditions: isolate CNM-CM-4415, 48 h; summary of the method: as §1
Aspergillus lentulus [6] = test: Antimicrobial activity against Aspergillus lentulus isolate CNM-CM-4420 obtained from nail of patient after 48 hrs by broth microdilution method; type: functional; conditions: isolate CNM-CM-4420, 48 h; summary of the method: as §1
Neosartorya hiratsukae [7] = test: Antimicrobial activity against Neosartorya hiratsukae isolate CNM-CM-3305 obtained from skin of patient after 48 hrs by broth microdilution method; type: functional; conditions: Aspergillus hiratsukae, isolate CNM-CM-3305, 48 h; summary of the method: as §1
Aspergillus lentulus [8] = test: Antimicrobial activity against Aspergillus lentulus isolate CNM-CM-3537 obtained from sputum of patient after 48 hrs by broth microdilution method; type: functional; conditions: isolate CNM-CM-3537, 48 h; summary of the method: as §1
Aspergillus lentulus [9] = test: Antimicrobial activity against Aspergillus lentulus isolate CNM-CM-4428 obtained from skin of patient after 48 hrs by broth microdilution method; type: functional; conditions: isolate CNM-CM-4428, 48 h; summary of the method: as §1
Aspergillus lentulus [10] = test: Antimicrobial activity against Aspergillus lentulus isolate CNM-CM-3538 obtained from sputum of patient after 48 hrs by broth microdilution method; type: functional; conditions: isolate CNM-CM-3538, 48 h; summary of the method: as §1
Aspergillus lentulus [11] = test: Antimicrobial activity against Aspergillus lentulus isolate CNM-CM-4330 obtained from sputum of patient after 48 hrs by broth microdilution method; type: functional; conditions: isolate CNM-CM-4330, 48 h; summary of the method: as §1
Aspergillus lentulus [12] = test: Antimicrobial activity against Aspergillus lentulus isolate CNM-CM-4370 obtained from sputum of patient after 48 hrs by broth microdilution method; type: functional; conditions: isolate CNM-CM-4370, 48 h; summary of the method: as §1
[13] = system: Neosartorya pseudofischeri; test: Antimicrobial activity against Neosartorya pseudofischeri isolate CNM-CM-3914 obtained from nail of patient after 48 hrs by broth microdilution method; type: functional; conditions: Aspergillus thermomutatus, isolate CNM-CM-3914, 48 h
Summary of the method: (§2)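 CLSI M38-A broth microdilution with modifications: RPMI 1640 with L-glutamine, MOPS-buffered to pH 7, plus 2% glucose. Inoculum 1 × 10^5 to 5 × 10^5 CFU/ml from 3–5-day cultures. Incubated at 35°C for 48 h, humid. Read visually with a mirror. MIC = complete growth inhibition; echinocandin MEC = altered hyphal morphology. QC strain A. fumigatus ATCC 2004305.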

Aspergillus fumigatus = test: Antimicrobial activity against Aspergillus fumigatus ATCC 2004305 after 48 hrs by broth microdilution method; type: functional; conditions: ATCC 2004305, 48 h
[14] = system: Aspergillus fumigatiaffinis; test: Antimicrobial activity against Aspergillus fumigatiaffinis isolate CNM-CM-3227 obtained from bronchoalveolar lavage fluid of patient after 48 hrs by broth microdilution method; conditions: isolate CNM-CM-3227, Lung
Aspergillus lentulus [15] = test: Antimicrobial activity against Aspergillus lentulus isolate CNM-CM-4387 obtained from sputum of patient after 48 hrs by broth microdilution method; type: functional; conditions: isolate CNM-CM-4387, 48 h; summary of the method: as §1
Neosartorya hiratsukae [16] = test: Antimicrobial activity against Neosartorya hiratsukae isolate CNM-CM-3764 obtained from oropharyngeal exudate of patient after 48 hrs by broth microdilution method; type: functional; conditions: Aspergillus hiratsukae, isolate CNM-CM-3764, 48 h; summary of the method: as §1
[17] = system: Neosartorya pseudofischeri; test: Antimicrobial activity against Neosartorya pseudofischeri isolate CNM-CM-4060 obtained from sputum of patient after 48 hrs by broth microdilution method; type: functional; conditions: Aspergillus thermomutatus; summary of the method: as §2
[18] = system: Aspergillus fumisynnematus; test: Antimicrobial activity against Aspergillus fumisynnematus isolate CNM-CM-4063 obtained from bronchoalveolar aspirate of patient after 48 hrs by broth microdilution method; type: functional; conditions: isolate CNM-CM-4063, Lung; summary of the method: as §1
Neosartorya hiratsukae [19] = test: Antimicrobial activity against Neosartorya hiratsukae isolate CNM-CM-3303 obtained from skin of patient after 48 hrs by broth microdilution method; type: functional; conditions: Aspergillus hiratsukae, isolate CNM-CM-3303, 48 h; summary of the method: as §1
Aspergillus lentulus [20] = test: Antimicrobial activity against Aspergillus lentulus isolate CNM-CM-3599 obtained from sputum of patient after 48 hrs by broth microdilution method; type: functional; conditions: isolate CNM-CM-3599, 48 h; summary of the method: as §1
Aspergillus viridinutans [21] = test: Antimicrobial activity against Aspergillus viridinutans isolate CNM-CM-4518 obtained from nail of patient after 48 hrs by broth microdilution method; type: functional; conditions: isolate CNM-CM-4518, 48 h; summary of the method: as §1
Neosartorya hiratsukae [22] = test: Antimicrobial activity against Neosartorya hiratsukae isolate CNM-CM-4328 obtained from cornea of patient after 48 hrs by broth microdilution method; type: functional; conditions: Aspergillus hiratsukae, isolate CNM-CM-4328, Cornea; summary of the method: as §1
Aspergillus lentulus [23] = test: Antimicrobial activity against Aspergillus lentulus isolate CNM-CM-4426 obtained from sputum of patient after 48 hrs by broth microdilution method; type: functional; conditions: isolate CNM-CM-4426, 48 h; summary of the method: as §1
Aspergillus lentulus [24] = test: Antimicrobial activity against Aspergillus lentulus isolate CNM-CM-3583 obtained from sputum of patient after 48 hrs by broth microdilution method; type: functional; conditions: isolate CNM-CM-3583, 48 h; summary of the method: as §1
Neosartorya hiratsukae [25] = test: Antimicrobial activity against Neosartorya hiratsukae isolate CNM-CM-3740 obtained from oropharyngeal exudate of patient after 48 hrs by broth microdilution method; type: functional; conditions: Aspergillus hiratsukae, isolate CNM-CM-3740, 48 h; summary of the method: as §1
[26] = system: Neosartorya pseudofischeri; test: Antimicrobial activity against Neosartorya pseudofischeri isolate CNM-CM-2270 obtained from sputum of patient after 48 hrs by broth microdilution method; type: functional; conditions: Aspergillus thermomutatus, isolate CNM-CM-2270, 48 h; summary of the method: as §2
Aspergillus lentulus [27] = test: Antimicrobial activity against Aspergillus lentulus isolate CNM-CM-3364 obtained from bronchoalveolar lavage fluid of patient after 48 hrs by broth microdilution method; type: functional; conditions: isolate CNM-CM-3364, Lung; summary of the method: as §1
[28] = system: Neosartorya pseudofischeri; test: Antimicrobial activity against Neosartorya pseudofischeri isolate CNM-CM-3769 obtained from sputum of patient after 48 hrs by broth microdilution method; type: functional; conditions: Aspergillus thermomutatus; summary of the method: as §2

CCC(C)n1ncn(-c2ccc(N3CCN(c4ccc(OCC5COC(Cn6cncn6)(c6ccc(Cl)cc6Cl)O5)cc4)CC3)cc2)c1=O (stereo not drawn) [ITRACONAZOLE]
MIC (Aspergillus viridinutans [1]): 14.4 µg/mL (≈ 20.4 µM)
MIC [2]: 6.66 µg/mL (≈ 9.44 µM)
MIC (Aspergillus lentulus [3]): 10.2 µg/mL (≈ 14.5 µM)
MIC (Aspergillus lentulus [4]): 9.25 µg/mL (≈ 13.1 µM)
MIC (Aspergillus lentulus [5]): 16 µg/mL (≈ 22.7 µM)
MIC (Aspergillus lentulus [6]): 8 µg/mL (≈ 11.3 µM)
MIC (Neosartorya hiratsukae [7]): 0.185 µg/mL (≈ 0.262 µM)
MIC (Aspergillus lentulus [8]): 8.25 µg/mL (≈ 11.7 µM)
MIC (Aspergillus lentulus [9]): 7 µg/mL (≈ 9.92 µM)
MIC (Aspergillus lentulus [10]): 8.25 µg/mL (≈ 11.7 µM)
MIC (Aspergillus lentulus [11]): 6 µg/mL (≈ 8.5 µM)
MIC (Aspergillus lentulus [12]): 8 µg/mL (≈ 11.3 µM)
MIC [13]: 16 µg/mL (≈ 22.7 µM)
MIC (Aspergillus fumigatus): 0.125 µg/mL (≈ 0.177 µM)
MIC [14]: 8 µg/mL (≈ 11.3 µM)
MIC (Aspergillus lentulus [15]): 8 µg/mL (≈ 11.3 µM)
MIC (Neosartorya hiratsukae [16]): 0.33 µg/mL (≈ 0.468 µM)
MIC [17]: 11 µg/mL (≈ 15.6 µM)
MIC [18]: 0.25 µg/mL (≈ 0.354 µM)
MIC (Neosartorya hiratsukae [19]): 0.12 µg/mL (≈ 0.17 µM)
MIC (Aspergillus lentulus [20]): 0.5 µg/mL (≈ 0.709 µM)
MIC (Aspergillus viridinutans [21]): 16 µg/mL (≈ 22.7 µM)
MIC (Neosartorya hiratsukae [22]): 0.25 µg/mL (≈ 0.354 µM)
MIC (Aspergillus lentulus [23]): 6.66 µg/mL (≈ 9.44 µM)
MIC (Aspergillus lentulus [24]): 0.43 µg/mL (≈ 0.609 µM)
MIC (Neosartorya hiratsukae [25]): 0.16 µg/mL (≈ 0.227 µM)
MIC [26]: 8 µg/mL (≈ 11.3 µM)
MIC (Aspergillus lentulus [27]): 8 µg/mL (≈ 11.3 µM)
MIC [28]: 8 µg/mL (≈ 11.3 µM)

CCCCCOc1ccc(-c2cc(-c3ccc(C(=O)N[C@H]4C[C@@H](O)[C@@H](O)NC(=O)[C@@H]5[C@@H](O)[C@@H](C)CN5C(=O)[C@H]([C@H](O)CC(N)=O)NC(=O)[C@H]([C@H](O)[C@@H](O)c5ccc(O)c(OS(=O)(=O)O)c5)NC(=O)[C@@H]5C[C@@H](O)CN5C(=O)[C@H]([C@@H](C)O)NC4=O)cc3)no2)cc1 [MICAFUNGIN] (X1-[Orn(4R-OH,5R-OH)]T[Hyp][hTyr(3S-OH,4S-OH,3'-OSO3H)][Gln(3R-OH)][Pro(3S-OH,4S-Me)]; lactam 1-C)
minimal effective concentration (Aspergillus viridinutans [1]; read-out: MEC): 0.2 µg/mL
minimal effective concentration ([2]; read-out: MEC): 0.04 µg/mL
minimal effective concentration (Aspergillus lentulus [3]; read-out: MEC): 0.07 µg/mL
minimal effective concentration (Aspergillus lentulus [4]; read-out: MEC): 0.05 µg/mL
minimal effective concentration (Aspergillus lentulus [5]; read-out: MEC): 0.03 µg/mL
minimal effective concentration (Aspergillus lentulus [6]; read-out: MEC): 0.03 µg/mL
minimal effective concentration (Neosartorya hiratsukae [7]; read-out: MEC): 0.14 µg/mL
minimal effective concentration (Aspergillus lentulus [8]; read-out: MEC): 0.04 µg/mL
minimal effective concentration (Aspergillus lentulus [9]; read-out: MEC): 0.03 µg/mL
minimal effective concentration (Aspergillus lentulus [10]; read-out: MEC): 0.1 µg/mL
minimal effective concentration (Aspergillus lentulus [11]; read-out: MEC): 0.03 µg/mL
minimal effective concentration (Aspergillus lentulus [12]; read-out: MEC): 0.03 µg/mL
minimal effective concentration ([13]; read-out: MEC): 0.03 µg/mL
minimal effective concentration (Aspergillus fumigatus; read-out: MEC): 0.03 µg/mL
minimal effective concentration ([14]; read-out: MEC): 0.08 µg/mL
minimal effective concentration (Aspergillus lentulus [15]; read-out: MEC): 0.03 µg/mL
minimal effective concentration (Neosartorya hiratsukae [16]; read-out: MEC): 0.04 µg/mL
minimal effective concentration ([17]; read-out: MEC): 0.03 µg/mL
minimal effective concentration ([18]; read-out: MEC): 0.03 µg/mL
minimal effective concentration (Neosartorya hiratsukae [19]; read-out: MEC): 0.03 µg/mL
minimal effective concentration (Aspergillus lentulus [20]; read-out: MEC): 0.03 µg/mL
minimal effective concentration (Aspergillus viridinutans [21]; read-out: MEC): 0.03 µg/mL
minimal effective concentration (Neosartorya hiratsukae [22]; read-out: MEC): 0.03 µg/mL
minimal effective concentration (Aspergillus lentulus [23]; read-out: MEC): 0.03 µg/mL
minimal effective concentration (Aspergillus lentulus [24]; read-out: MEC): 0.03 µg/mL
minimal effective concentration (Neosartorya hiratsukae [25]; read-out: MEC): 0.03 µg/mL
minimal effective concentration ([26]; read-out: MEC): 0.26 µg/mL
minimal effective concentration (Aspergillus lentulus [27]; read-out: MEC): 0.03 µg/mL
minimal effective concentration ([28]; read-out: MEC): 0.06 µg/mL
